What was measured:
Brassica juncea [1] = experiment: Post-emergence herbicidal activity against Brassica juncea assessed as inhibition at 150 g/hectare treated at two-leaf stage by green house assay; type: functional
How it was run: (§1)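 Greenhouse postemergence spray of diluted formulation solutions onto broadleaf weeds at the two-leaf stage. Primary screen at 150 g ai/ha, with selected compounds retested at 75 and 37.5 g ai/ha. Abutilon was tested at 150 g ai/ha only. Read-out is percent herbicidal damage relative to an untreated control.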

Digitaria sanguinalis [2] = experiment: Post-emergence herbicidal activity against Digitaria sanguinalis (hairy crabgrass) assessed as inhibition at 150 g/hectare treated at one-leaf stage by green house assay; type: functional
How it was run: (§2)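 Monocot weeds were sprayed postemergence in the greenhouse at the one-leaf stage with diluted formulation solutions. Primary dose was 150 g ai/ha, with follow-up doses of 75 and 37.5 g ai/ha for selected compounds. Activity is scored as percent herbicidal damage compared with an untreated control.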

Eclipta prostrata [3] = experiment: Post-emergence herbicidal activity against Eclipta prostrata assessed as inhibition at 150 g/hectare treated at two-leaf stage by green house assay; type: functional; how it was run: as §1
Amaranthus retroflexus [4] = experiment: Post-emergence herbicidal activity against Amaranthus retroflexus assessed as inhibition at 150 g/hectare treated at two-leaf stage by green house assay; type: functional; how it was run: as §1
Echinochloa crus-galli [5] = experiment: Post-emergence herbicidal activity against Echinochloa crus-galli (barnyard grass) assessed as inhibition at 150 g/hectare treated at one-leaf stage by green house assay; type: functional; how it was run: as §2
Setaria viridis [6] = experiment: Post-emergence herbicidal activity against Setaria viridis (green foxtail) assessed as inhibition at 150 g/hectare treated at one-leaf stage by green house assay; type: functional; how it was run: as §2
Abutilon theophrasti = experiment: Post-emergence herbicidal activity against Abutilon theophrasti (velvetleaf) assessed as inhibition at 150 g/hectare treated at two-leaf stage by green house assay; type: functional; how it was run: as §1
Digitaria sanguinalis [7] = experiment: Post-emergence herbicidal activity against Digitaria sanguinalis (hairy crabgrass) assessed as inhibition at 37.5 g/hectare treated at one-leaf stage by green house assay; type: functional; how it was run: as §2
Setaria viridis [8] = experiment: Post-emergence herbicidal activity against Setaria viridis (green foxtail) assessed as inhibition at 37.5 g/hectare treated at one-leaf stage by green house assay; type: functional; how it was run: as §2
Brassica juncea [9] = experiment: Post-emergence herbicidal activity against Brassica juncea assessed as inhibition at 37.5 g/hectare treated at two-leaf stage by green house assay; type: functional; how it was run: as §1
Setaria viridis [10] = experiment: Post-emergence herbicidal activity against Setaria viridis (green foxtail) assessed as inhibition at 75 g/hectare treated at one-leaf stage by green house assay; type: functional; how it was run: as §2
Brassica juncea [11] = experiment: Post-emergence herbicidal activity against Brassica juncea assessed as inhibition at 75 g/hectare treated at two-leaf stage by green house assay; type: functional; how it was run: as §1
Echinochloa crus-galli [12] = experiment: Post-emergence herbicidal activity against Echinochloa crus-galli (barnyard grass) assessed as inhibition at 37.5 g/hectare treated at one-leaf stage by green house assay; type: functional; how it was run: as §2
Amaranthus retroflexus [13] = experiment: Post-emergence herbicidal activity against Amaranthus retroflexus assessed as inhibition at 37.5 g/hectare treated at two-leaf stage by green house assay; type: functional; how it was run: as §1
Eclipta prostrata [14] = experiment: Post-emergence herbicidal activity against Eclipta prostrata assessed as inhibition at 75 g/hectare treated at two-leaf stage by green house assay; type: functional; how it was run: as §1
Echinochloa crus-galli [15] = experiment: Post-emergence herbicidal activity against Echinochloa crus-galli (barnyard grass) assessed as inhibition at 75 g/hectare treated at one-leaf stage by green house assay; type: functional; how it was run: as §2
Eclipta prostrata [16] = experiment: Post-emergence herbicidal activity against Eclipta prostrata assessed as inhibition at 37.5 g/hectare treated at two-leaf stage by green house assay; type: functional; how it was run: as §1
Amaranthus retroflexus [17] = experiment: Post-emergence herbicidal activity against Amaranthus retroflexus assessed as inhibition at 75 g/hectare treated at two-leaf stage by green house assay; type: functional; how it was run: as §1
Digitaria sanguinalis [18] = experiment: Post-emergence herbicidal activity against Digitaria sanguinalis (hairy crabgrass) assessed as inhibition at 75 g/hectare treated at one-leaf stage by green house assay; type: functional; how it was run: as §2
Oryza sativa = experiment: Toxicity in Oryza sativa (rice) plant assessed as inhibition at 150 g/hectare; type: organism-based; settings: in vivo
How it was run: (§3)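 For crop selectivity, conventional crop varieties were planted in 12 cm diameter plots and given a postemergence treatment at 150 g ai/ha. Injury was scored as percent inhibition, with 0–10% classed as safe to the crop.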

Zea mays = experiment: Toxicity in Zea mays (maize) plant assessed as inhibition at 150 g/hectare; type: organism-based; settings: in vivo; how it was run: as §3
Triticum aestivum = experiment: Toxicity in Triticum aestivum (wheat) plant assessed as inhibition at 150 g/hectare; type: organism-based; settings: in vivo; how it was run: as §3
Brassica napus = experiment: Toxicity in Brassica napus (oilseed rape) assessed as inhibition at 150 g/hectare; type: functional; how it was run: as §3
Gossypium hirsutum = experiment: Toxicity in Gossypium hirsutum (cotton) plant assessed as inhibition at 150 g/hectare; type: organism-based; settings: in vivo; how it was run: as §3
Glycine max = experiment: Toxicity in Glycine max (soybean) plant assessed as inhibition at 150 g/hectare; type: organism-based; settings: in vivo; how it was run: as §3

Compound | inhibition at 150 g/ha (Brassica juncea [1]) | inhibition at 150 g/ha (Digitaria sanguinalis [2]) | inhibition at 150 g/ha (Eclipta prostrata [3]) | inhibition at 150 g/ha (Amaranthus retroflexus [4]) | inhibition at 150 g/ha (Echinochloa crus-galli [5]) | inhibition at 150 g/ha (Setaria viridis [6]) | inhibition at 150 g/ha (Abutilon theophrasti) | other results
CC1(C)COP(=O)(C(OC(=O)COc2ccccc2Cl)c2ccccc2)OC1 (stereo not drawn) | 75% | 0% | 65% | 75% | 0% | 0% | 70% | –
Cc1cc(OCC(=O)OC(c2ccccc2)P2(=O)OCC(C)(C)CO2)ccc1Cl (stereo not drawn) | 65% | 0% | 60% | 65% | 0% | 0% | 65% | –
Cc1cc(Cl)ccc1OCC(=O)OC(c1ccco1)P1(=O)OCC(C)(C)CO1 (stereo not drawn) | 90% | 0% | 70% | 100% | 60% | 0% | 100% | –
COP(=O)(OC)C(C)OC(=O)COc1ccc(Cl)cc1Cl (stereo not drawn) [CLACYFOS] | 85% | 0% | 90% | 96% | 0% | 0% | 100% | inhibition at 37.5 g/ha (Digitaria sanguinalis [7]): 0%; inhibition at 37.5 g/ha (Setaria viridis [8]): 0%; inhibition at 37.5 g/ha (Brassica juncea [9]): 90%; inhibition at 75 g/ha (Setaria viridis [10]): 0%; inhibition at 75 g/ha (Brassica juncea [11]): 95%; inhibition at 37.5 g/ha (Echinochloa crus-galli [12]): 0%; inhibition at 37.5 g/ha (Amaranthus retroflexus [13]): 70%; inhibition at 75 g/ha (Eclipta prostrata [14]): 80%; inhibition at 75 g/ha (Echinochloa crus-galli [15]): 0%; inhibition at 37.5 g/ha (Eclipta prostrata [16]): 60%; inhibition at 75 g/ha (Amaranthus retroflexus [17]): 95%; inhibition at 75 g/ha (Digitaria sanguinalis [18]): 0%
Cc1cc(Cl)ccc1OCC(=O)OC(c1ccccc1)P1(=O)OCC(C)(C)CO1 (stereo not drawn) | 90% | 0% | 75% | 100% | 40% | 0% | 100% | –
CCCCC(OC(=O)COc1ccc(Cl)cc1Cl)P1(=O)OCC(C)(C)CO1 (stereo not drawn) | 100% | 0% | 75% | 85% | 0% | 0% | 90% | inhibition at 37.5 g/ha (Digitaria sanguinalis [7]): 0%; inhibition (INH) (Oryza sativa): 30%; inhibition at 37.5 g/ha (Setaria viridis [8]): 0%; inhibition (INH) (Zea mays): 0%; inhibition at 37.5 g/ha (Brassica juncea [9]): 90%; inhibition at 75 g/ha (Setaria viridis [10]): 0%; inhibition at 75 g/ha (Brassica juncea [11]): 100%; inhibition at 37.5 g/ha (Echinochloa crus-galli [12]): 0%; inhibition at 37.5 g/ha (Amaranthus retroflexus [13]): 50%; inhibition at 75 g/ha (Eclipta prostrata [14]): 40%; inhibition (INH) (Triticum aestivum): 10%; inhibition at 150 g/ha (Brassica napus): 40%; inhibition (INH) (Gossypium hirsutum): 20%; inhibition at 75 g/ha (Echinochloa crus-galli [15]): 0%; inhibition at 37.5 g/ha (Eclipta prostrata [16]): 30%; inhibition at 75 g/ha (Amaranthus retroflexus [17]): 70%; inhibition at 75 g/ha (Digitaria sanguinalis [18]): 0%; inhibition (INH) (Glycine max): 30%
COP(=O)(OC)C(C)OC(=O)COc1ccc(Cl)cc1C (stereo not drawn) | 20% | 0% | 30% | 10% | 0% | 0% | 82% | –
CC1(C)COP(=O)(C(OC(=O)COc2ccc(Cl)cc2)c2ccco2)OC1 (stereo not drawn) | 70% | 0% | 50% | 55% | 0% | 0% | 70% | –
Cc1cc(OCC(=O)OC(C)P2(=O)OCC(C)(C)CO2)ccc1Cl (stereo not drawn) | 70% | 0% | 60% | 60% | 0% | 0% | 70% | –
CC(OC(=O)COc1ccccc1Cl)P1(=O)OCC(C)(C)CO1 (stereo not drawn) | 90% | 0% | 75% | 90% | 20% | 0% | 70% | –
Cc1cc(OCC(=O)OC(c2ccco2)P2(=O)OCC(C)(C)CO2)ccc1Cl (stereo not drawn) | 65% | 0% | 55% | 60% | 0% | 0% | 70% | –
CC1(C)COP(=O)(C(OC(=O)COc2ccc(Cl)cc2)c2ccccc2)OC1 (stereo not drawn) | 70% | 0% | 50% | 60% | 0% | 0% | 65% | –
CC(OC(=O)COc1ccc(Cl)cc1)P1(=O)OCC(C)(C)CO1 (stereo not drawn) | 75% | 0% | 60% | 70% | 10% | 0% | 70% | –
CC1(C)COP(=O)(C(OC(=O)COc2ccccc2Cl)c2ccco2)OC1 (stereo not drawn) | 90% | 0% | 70% | 85% | 0% | 0% | 70% | –
